Data set [1] relates to Mus musculus. The data set is described as follows: Prodrug activation in ovalbumin sensitized Balb/c mouse hypereosinophilia model assessed as chalcone-4 release in lungs at 30 nmol/kg administered intranasally. The format is organism-based. Particulars: in vivo, inhaled_or_intranasal.
Data set [2] relates to Mus musculus. The data set is described as follows: Antiinflammatory activity in ovalbumin sensitized Balb/c mouse hypereosinophilia model assessed as inhibition of lymphocyte recruitment at 22 nmol/kg administered intranasally 2 hrs prior to ovalbumin challenge for 3 days. The format is functional, organism-based. The essentials: (§1)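 8-day airway hypereosinophilia model in OVA-sensitized mice; OVA (10 μg in 25 μL saline, 12.5 μL/nostril) given intranasally on days 5, 6, 7 under ip ketamine 50 mg/kg/xylazine 3.33 mg/kg. Compound in PBS (25 μL) given intranasally 2 h before each challenge. BAL cell counts by hemocytometer plus Hemacolor-stained cytospin differentials (≥400 cells), as absolute numbers; n = 6 mice/group.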

Data set [3] relates to Mus musculus. The data set is described as follows: Antiinflammatory activity in ovalbumin sensitized Balb/c mouse hypereosinophilia model assessed as inhibition of macrophage recruitment at 22 nmol/kg administered intranasally 2 hrs prior to ovalbumin challenge for 3 days. The format is functional, organism-based. The gist of the method:
as §1

Data set [4] has as its system Mus musculus. The data set is described as follows: Antiinflammatory activity in ovalbumin sensitized Balb/c mouse hypereosinophilia model assessed as inhibition of neutrophil recruitment at 22 nmol/kg administered intranasally 2 hrs prior to ovalbumin challenge for 3 days. Type of data set: functional, organism-based. The essentials: as §1
For data set [5], the system named is Mus musculus. The data set is described as follows: Antiinflammatory activity in ovalbumin sensitized Balb/c mouse hypereosinophilia model assessed as inhibition of eosinophil recruitment at 22 nmol/kg administered intranasally 2 hrs prior to ovalbumin challenge for 3 days. Type of data set: functional. The essentials:
as §1

The target of data set [6] is T1, C-X-C chemokine receptor type 4 (Homo sapiens, UniProt P61073). The data set is described as follows: Inhibition of EGFP-tagged human CXCR4 expressed in HEK293 cells assessed as inhibition of CXCL12-TR binding at 5 uM incubated for 5 mins prior to CXCL12-TR addition by FRET assay. Type of data set: cell-based. The essentials:
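Binding of Texas Red-labelled CXCL12 (100 nM) to EGFP-tagged CXCR4 read by FRET as real-time decline of EGFP emission at 510 nm. Compound tested at 5 μM; percent inhibition of binding reported.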

The target in data set [7] is T1, C-X-C chemokine receptor type 4. The data set is described as follows: Inhibition of EGFP-tagged human CXCR4 expressed in HEK293 cells assessed as inhibition of CXCL12-TR binding incubated for 5 mins prior to CXCL12-TR addition by FRET assay. Type of data set: cell-based.
The nature of data set [8]: Half life in mouse lung homogenate by LC-MS analysis. Type of data set: ADME, tissue-based. The gist of the method: (§2)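 Freshly prepared compound solutions (10 μM) incubated at 37 °C in PBS, mouse serum or mouse lung homogenate. Parent and released product followed by LC-MS, RP-HPLC on C18 with ammonium acetate pH 7.4/acetonitrile gradient, 365 nm detection. Half-life taken from disappearance over time.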

The nature of data set [9]: Half life in mouse serum by LC-MS analysis. The format is ADME, cell-free. The essentials: as §2
Data set [10] can be described thus: Half life in PBS buffer by LC-MS analysis. Type of data set: physicochemical. The gist of the method: as §2
The nature of data set [11]: Solubility of the compound in HEPES buffer at pH 7.4 after 24 hrs. The format is physicochemical. The essentials:
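Thermodynamic solubility in aqueous HEPES buffer, pH 7.4, 22 °C, after 24 h incubation; tested up to 30 mM.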

Data set [12] has as its system Mus musculus. The data set is described as follows: Prodrug activation in ovalbumin sensitized Balb/c mouse hypereosinophilia model assessed as chalcone-4 release in lungs at 22 nmol/kg administered intranasally after 15 mins. Type of data set: organism-based. The conditions noted are these: in vivo, inhaled_or_intranasal, 0.25 h. The gist of the method:
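LC-MS detection of released parent chalcone in mouse lung tissue 15 min after intranasal dosing of prodrug.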

The test system of data set [13] is Mus musculus. The data set is described as follows: Antiinflammatory activity in ovalbumin sensitized Balb/c mouse hypereosinophilia model assessed as inhibition of lymphocyte recruitment at 30 nmol/kg administered intranasally 2 hrs prior to ovalbumin challenge measured 24 hrs post the last ovalbumin challenge by BAL analysis. The format is functional, organism-based. The essentials:
as §1

Data set [14] relates to Mus musculus. The data set is described as follows: Antiinflammatory activity in ovalbumin sensitized Balb/c mouse hypereosinophilia model assessed as inhibition of macrophage recruitment at 30 nmol/kg administered intranasally 2 hrs prior to ovalbumin challenge measured 24 hrs post the last ovalbumin challenge by BAL analysis. The format is functional, organism-based. The essentials: as §1

Data set [15] concerns Mus musculus. The data set is described as follows: Antiinflammatory activity in ovalbumin sensitized Balb/c mouse hypereosinophilia model assessed as inhibition of neutrophil recruitment at 30 nmol/kg administered intranasally 2 hrs prior to ovalbumin challenge measured 24 hrs post the last ovalbumin challenge by BAL analysis. The format is functional, organism-based. The essentials: as §1

Data set [16] has as its system Mus musculus. The data set is described as follows: Antiinflammatory activity in ovalbumin sensitized Balb/c mouse hypereosinophilia model assessed as inhibition of eosinophil recruitment at 30 nmol/kg administered intranasally 2 hrs prior to ovalbumin challenge measured 24 hrs post the last ovalbumin challenge by BAL analysis. The conditions noted are these: inhaled or nasal. The format is functional. The gist of the method: as §1

Data set [17] concerns Mus musculus. The data set is described as follows: Antiinflammatory activity in ovalbumin sensitized Balb/c mouse hypereosinophilia model assessed as inhibition of eosinophil recruitment administered intranasally 2 hrs prior to ovalbumin challenge for 3 days. The format is functional, organism-based. The essentials: as §1

Values after ≈ are worked out from the molar mass of the structure shown. Active and inactive are the calls of the source.

What is called inhibition is the share of the control response that was lost under treatment. For orientation: Ki means a dissociation constant, usually derived from enzyme kinetics or from competition with a known ligand. One may read the half-life as the time needed for the level to fall by half in the phase considered. One may read the solubility as the concentration that dissolves in the medium under given conditions. Read a high solubility as much dissolved substance. Broadly, the inhibition in vivo is the relative decrease from the control value, in per cent.

T1 sequence (P61073 whole entry): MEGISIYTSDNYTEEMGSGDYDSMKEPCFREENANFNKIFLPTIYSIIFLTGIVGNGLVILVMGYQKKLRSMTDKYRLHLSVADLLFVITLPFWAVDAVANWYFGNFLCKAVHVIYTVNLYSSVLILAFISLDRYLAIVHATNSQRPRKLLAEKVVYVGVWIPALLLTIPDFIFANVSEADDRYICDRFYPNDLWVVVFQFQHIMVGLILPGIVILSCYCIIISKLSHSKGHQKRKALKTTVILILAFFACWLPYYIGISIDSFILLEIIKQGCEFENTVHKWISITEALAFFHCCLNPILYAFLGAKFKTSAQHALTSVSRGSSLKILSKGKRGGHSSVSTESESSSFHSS

For `COc1cc(/C=C/C(=O)c2ccc(Cl)cc2)ccc1O`, the Drug metabolism result in the data set with Mus musculus [1] is given as “Active”. The inhibition result with Mus musculus [2], in the data set on Mus musculus [3], with Mus musculus [4] and with Mus musculus [5] was “inactive” in each case. Further, the inhibition in [6] was determined as 90%. Further, the Ki in [7] was determined as 0.053 µM. Also, the figures for the half-life in data set [8], in [9] and in data set [10] were over 6 h, over 10 h and over 10 h, respectively. The same molecule registered a solubility at 24 h in data set [11] of 9 µM (≈ 2.6 µg/mL).

`COc1cc(/C=C/C(=O)c2ccc(Cl)cc2)ccc1OP(=O)([O-])[O-].[Na+].[Na+]`: the Drug metabolism result in the data set on Mus musculus [1] and in the data set on Mus musculus [12] was “Active” each time. The inhibition result with Mus musculus [13], with Mus musculus [15], in the data set on Mus musculus [2] and in the data set with Mus musculus [4] was “Active” throughout. Moreover, the inhibition entry in the data set with Mus musculus [14] and with Mus musculus [3] was “inactive” throughout. In addition, the inhibition in vivo at 0.03 µmol/kg in the data set with Mus musculus [16] came to 64%. Also, the IC50 in the data set with Mus musculus [17] came out at 10 nmol/kg. Further, the inhibition in vivo at 0.022 µmol/kg in the data set with Mus musculus [5] (inhaled or nasal) was 56%. Further, the inhibition in data set [6] came out at 5%. Also, the half-life in [8] is under 0.25 h; in data set [9], 2 h; in [10], over 10 h. Further, the solubility at 24 h in [11] is over 30000 µM.

Take `COc1cc(/C=C/C(=O)c2ccc(Cl)cc2)ccc1OS(=O)(=O)[O-].[Na+]`: the Drug metabolism result with Mus musculus [1] is listed as “Active”. Moreover, the inhibition entry with Mus musculus [13] and in the data set on Mus musculus [15] was “Active” in each case. Besides, the inhibition result in the data set on Mus musculus [14] is “inactive”. Further, the inhibition in vivo at 0.03 µmol/kg with Mus musculus [16] amounted to 69%. Also, in [6], the inhibition worked out at 4%. Further, the half-life is 0.5 h in data set [8], over 10 h in [9] and over 10 h in data set [10]. In data set [11], this molecule gave a solubility at 24 h of 1430 µM.

For the molecule `COc1cc(/C=C/C(=O)c2ccc(Cl)cc2)ccc1OC(=O)[C@H](N)CO.Cl`, the Drug metabolism result in the data set on Mus musculus [1] is on record as “Active”. The inhibition result in the data set with Mus musculus [13] and in the data set on Mus musculus [15] was “Active” throughout. Moreover, in the data set with Mus musculus [14], the inhibition result is “inactive”. Further, the inhibition in vivo at 0.03 µmol/kg in the data set on Mus musculus [16] was 67%. The inhibition in data set [6] was found to be 15%. For the same molecule, the figures for the half-life in data set [8], in data set [9] and in [10] were under 0.0833 h, under 0.0833 h and 0.2 h, respectively. The molecule further registered a solubility at 24 h in data set [11] of 42 µM.

The values are drawn from ChEMBL document CHEMBL2203198, “Prodrugs of a CXC Chemokine-12 (CXCL12) Neutraligand Prevent Inflammatory Reactions in an Asthma Model in Vivo” (ACS Med Chem Lett, 2012).
